# UHRF1 MBD2 ctr – blocks human UHRF1 binding to methylated DNA. Q96T88. UHRF1 binding to methylated oligo, TR-FRET. inhibition, % at 4.4 µM. 0.75% of 370,000 active; in the data active means inhibition above about 21%;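 further: UHRF1 SRA domain binding a hemimethylated CpG hairpin DNA probe; 0% = median of test compound wells and 100% = reference inhibitor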
# TDP2 absorb – blocks human TDP2 phosphodiesterase activity | O95551 | recombinant TDP2, T5PNP hydrolysis, p-nitrophenol absorbance 415 nm | AID 720702 | 0.34% of 370,000 active | inhibition, % at 12.8 µM;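 active means inhibition above the mean of all tested compounds plus 3 SD, set per campaign, cut at about 25% in these data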;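 further: 0% = DMSO with enzyme and 100% = buffer with substrate but no TDP2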
# Target sequence (O95551 whole entry, looked up): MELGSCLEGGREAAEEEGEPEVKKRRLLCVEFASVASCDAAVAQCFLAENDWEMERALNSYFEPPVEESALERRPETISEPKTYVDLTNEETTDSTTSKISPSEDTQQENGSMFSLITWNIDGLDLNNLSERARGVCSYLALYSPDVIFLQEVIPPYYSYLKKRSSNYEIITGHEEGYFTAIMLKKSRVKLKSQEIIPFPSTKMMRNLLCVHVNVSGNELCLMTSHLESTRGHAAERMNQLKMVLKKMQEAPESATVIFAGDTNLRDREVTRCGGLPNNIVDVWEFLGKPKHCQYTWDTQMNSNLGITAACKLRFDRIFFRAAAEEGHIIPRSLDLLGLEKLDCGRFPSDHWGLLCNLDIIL
#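 Evaluation: % inhibition relative to enzyme-containing and enzyme-free wells. Material: recombinant human TDP2. Benchmarks: enzyme-free and DMSO wells. Timing: enzyme reaction with compound for 2 h at 37 °C. Compound dosing: 12.8 µM only. Measured by: p-Nitrophenol epi absorbance. Reagent: T5PNP substrate at 5 mM, a TopII-DNA adduct mimic. Replication: single well per compound.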
# NSD2 inh – inhibitors of human histone methyltransferase NSD2; O96028; inhibition, % at 12.5 µM; NSD2 peptide methylation, AlphaScreen, 120 min; 0.54% of 310,000 active; in the data active means inhibition above about 50%
# Casp6 inh – caspase-6 (human) enzyme inhibition; 0.53% of 350,000 active; inhibition, % at 12.5 µM; P55212; purified caspase-6, Z-VEID-R110 cleavage fluorescence;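 active means mean inhibition across replicates at least about 35%, with every replicate also reaching that limit, limit read from the data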;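 further: 0% = median of neutral control wells and 100% = no fluorescence left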
# Target sequence (P55212 24-179 limits assumed): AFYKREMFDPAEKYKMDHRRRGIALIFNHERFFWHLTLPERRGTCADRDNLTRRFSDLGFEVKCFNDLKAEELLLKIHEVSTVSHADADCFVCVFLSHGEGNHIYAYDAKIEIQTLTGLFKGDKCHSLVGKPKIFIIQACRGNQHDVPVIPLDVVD
# Target sequence (P55212 194-293 limits assumed): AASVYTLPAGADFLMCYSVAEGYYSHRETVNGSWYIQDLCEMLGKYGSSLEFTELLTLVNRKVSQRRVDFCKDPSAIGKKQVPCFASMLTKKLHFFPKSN
# LEDGF integ inh – blocks HIV-1 LEDGF/p75-dependent DNA integration | TR-FRET IN-LEDGF/p75 DNA integration, Eu/Cy5 | 0.64% of 370,000 active | inhibition, % at 3.7 µM | AID 743269;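 active means inhibition above the screen-wide mean plus 3 SD, cut at about 13% in these data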;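 further: signal is the Cy5 over europium emission ratio at 671 and 618 nm; 0% = plate median of compound wells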
# MBD2 DNA inh – MBD2-methylated oligo binding inhibition; TR-FRET, MBD2 binding to methylated oligonucleotide; inhibition, % at 4.4 µM; 0.31% of 370,000 active; AID 686964; in the data active means inhibition above about 13%
# IN multimer act – activates HIV-1 integrase multimerization in LEDGF counter-screen; shares compounds with LEDGF integ inh; TR-FRET HIV-1 integrase multimerization, biochemical; activation, % at 7.7 µM; 17% of 2,000 active; in the data active means activation above about 8.9%
# TR-FRET interf – optically interferes with TR-FRET readout in LEDGF counter-screen; inhibition, % at 7.7 µM; shares compounds with LEDGF integ inh; 2,000 tested, under 10 active; AID 1053135; TR-FRET optical interference counterscreen, HIV-1 IN multimerization;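 active means inhibition above the mean over all tested compounds plus 3 SD, which no compound reached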;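 further: 0% = integrase with antibodies and DMSO and 100% = antibodies without integrase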
# IN-LEDGF confirm – LEDGF/p75-dependent HIV-1 integration inhibition, confirmation; inhibition, % at 3.7 µM; AID 1053136; 36% of 2,000 active; TR-FRET LEDGF/p75-dependent HIV-1 integration, biochemical; shares compounds with LEDGF integ inh; in the data active means inhibition above about 14%
# The depositor's hits bear a star; / = no result given; ! = a repeat was not active. Compounds with a hit are over-represented: about 1.8% of the library has one in this group of screens.
SMILES,UHRF1 MBD2 ctr,TDP2 absorb,NSD2 inh,Casp6 inh,LEDGF integ inh,MBD2 DNA inh,IN multimer act,TR-FRET interf,IN-LEDGF confirm
CO[C@H]1CN(C)C(=O)c2cc(NC(=O)C3CC3)ccc2OC[C@H](C)N(C(=O)c2ccccc2F)C[C@@H]1C,/,/,/,-2,/,/,/,/,/
C[C@@H]1O[C@@H](Oc2c(-c3ccc(O)c(O)c3)oc3cc(O)cc(O)c3c2=O)[C@H](O)[C@H](O)[C@H]1O,4,-8,/,19,21*!,0,16*,-81,58*
O=C(Cc1ccc(Br)cc1)NNC(=O)c1cccs1,-2,4,-4,0,14*,3,0,0,0
O=C(CS(=O)(=O)Cc1ccccc1)Nc1ccc(Cl)cn1,0,15,-1,/,88*,7,5,-19,2
CN(C)C(=O)c1ccc(-c2ccccc2[C@@H]2[C@@H](C#N)N(C(=O)C3CC3)[C@@H]2CO)cc1,/,/,/,2,/,/,/,/,/
O/N=C1/CCc2cccc3cccc1c23,-3,3,0,/,3,0,/,/,/
N#Cc1c(SCC(=O)Nc2cccc(F)c2)sc2c(O)cc(=O)[nH]c12,30*,-3,4,44*,17*,9,7,-38,5
c1cc2c(cc1CNc1ccc(N3CCOCC3)cc1)OCO2,-3,16,/,-1,16*,0,5,-24,-16
COc1cc(OC)c2c(c1O)OC(c1ccccc1)CC2=O (stereo not drawn),-1,-1,/,40*,28*,6,35*,-126,32*
Oc1ccc(C=Nc2cccc3ncccc23)c(O)c1,-3,9,2,/,16*,-10,17*,-60,22*
COc1ccc(S(=O)(=O)N(C)C[C@@H]2OCCCC[C@@H](C)Oc3ccc(NS(=O)(=O)c4cn(C)cn4)cc3C(=O)N([C@H](C)CO)C[C@H]2C)cc1,/,/,/,1,/,/,/,/,/
O=C(N[C@H]1CC[C@@H](CC(=O)N2CCC(Cc3ccccc3)CC2)O[C@@H]1CO)c1cnccn1,/,/,/,1,/,/,/,/,/
N#CCSc1ccccc1NC(=O)COc1ccc(-c2nnco2)cc1,0,-1,0,4,14*,3,-2,8,-5
O=C(CCS(=O)(=O)c1ccc(Br)cc1)N1CCN(c2ccc(Cl)cc2)CC1,-2,4,-1,/,0,-1,/,/,/
Cc1c(O)ccc(C(=O)CN2CCN(c3ccccc3F)CC2)c1O,/,/,0,/,/,/,/,/,/
C=CCn1c(C)cc(C(=O)Cn2ncc(Cl)c(Cl)c2=O)c1C,20,0,7,5,26*,7,26*,-92,39*
COCC(=O)Nc1ccc2c(c1)[C@@H]1C[C@H](CC(=O)NCc3ccccc3F)O[C@@H](CO)[C@@H]1O2,/,/,/,5,/,/,/,/,/
COCC(=O)Nc1ccc2c(c1)OC[C@@H](C)N(C(=O)CC1CC1)C[C@H](C)[C@H](OC)CN(C)C2=O,/,/,/,2,/,/,/,/,/
CC1=C(n2nnc([N+](=O)[O-])n2)C(c2cccnc2)C(C#N)=C(N)O1 (stereo not drawn),2,13,7,/,30*,-2,2,-9,-2
O=C(COC(=O)C1CCN(S(=O)(=O)c2ccc3c(c2)OCCO3)CC1)NC1CCS(=O)(=O)C1 (stereo not drawn),1,-3,-3,-3,81*,1,0,1,1
COc1ccc(CN(C)C[C@@H]2OCCCC[C@@H](C)Oc3ccc(NS(C)(=O)=O)cc3C(=O)N([C@@H](C)CO)C[C@@H]2C)cc1,/,/,/,-5,/,/,/,/,/
CN=c1scc(-c2cccs2)n1/N=C/c1ccc(O)c(O)c1O,8,-1,5,24,28*,4,5,-25,42*
O=C(C[C@H]1CC[C@H]2[C@@H](COC[C@H](O)CN2C(=O)Nc2ccc(F)cc2)O1)NCCCN1CCOCC1,/,/,/,-1,/,/,/,/,/
O=C1C=CC(=O)c2c(O)c(CO)c(CO)c(O)c21,87*,28*,/,99*,77*,57*,32*,-162,80*
COc1ccc(CNc2ccccc2)cc1Br,1,5,0,/,22*,3,0,2,3
SMILES,UHRF1 MBD2 ctr,TDP2 absorb,NSD2 inh,Casp6 inh,LEDGF integ inh,MBD2 DNA inh,IN multimer act,TR-FRET interf,IN-LEDGF confirm
Cc1ccc(/C=C/C(=O)Nc2cccc3cccnc23)o1,-1,0,-1,/,14*,-7,2,-8,1
O=C(CN1CCN(S(=O)(=O)c2ccc(Cl)c(Cl)c2)CC1)N1CCCC1,0,4,-1,0,-3,0,/,/,/
COc1cc(COC(=O)c2cnc(C)cn2)c(OC)cc1Br,0,14,11,8,37*,-1,3,-16,4
COCCn1nnnc1C(c1ccccc1OC)N1CCc2ccccc2C1 (stereo not drawn),-1,7,10,/,33*,-3,1,-6,-4
COc1ccc(Oc2c(OC)cc([N+](=O)[O-])c3ncccc23)cc1,-3,-7,5,-11,-1,0,/,/,/
CCNc1ccc(Br)cc(C(=O)/C=C/c2ccc3c(c2)OCO3)c1=O,6,1,8,/,23*,3,1,-6,41*
COCC#Cc1cnc2c(c1)C(=O)N([C@@H](C)CO)C[C@H](C)[C@@H](CN(C)C(=O)c1ccc3c(c1)OCO3)O2,/,/,/,-2,/,/,/,/,/
CC(C)c1cn([C@H]2C[C@@H]3O[C@@H](CO)CC[C@@H]3O[C@@H]2CCc2ccc(C#CC3(O)CCCC3)cc2)nn1,/,/,/,3,/,/,/,/,/
O=C(CSc1nccc(=O)[nH]1)N1N=C2/C(=C/c3ccco3)CCCC2C1c1ccco1 (stereo not drawn),14,-4,32,21,37*,10,2,-9,19*
CCOc1ccc(CC(=O)N/N=C/c2cccnc2)cc1OCC,-4,7,-2,-4,70*,-3,2,-10,0
CC(=O)N1[C@@H]2Cn3c(ccc(-c4ccccc4)c3=O)[C@H]1[C@@H](C(=O)N1CCN(C)CC1)[C@@H]2CO,/,/,/,-1,/,/,/,/,/
O=S(=O)(O)c1cc(O)ccc1O,1,2,/,0,0,-3,/,/,/
COC(=O)[C@H]1[C@H](CO)[C@H]2Cn3c(ccc(-c4cncnc4)c3=O)[C@H]2N1CCC(F)(F)F,/,/,/,1,/,/,/,/,/
COC(=O)CC1=NN(c2ccccc2)C(=O)/C1=C\c1ccc(OC)cc1,-7,13,7,/,-6,-8,/,/,/
CCOc1cc(CNc2ccc(N3CCCCC3)cc2)cc(Br)c1OCC(=O)NC(C)(C)C,-6,12,3,/,15*,-5,2,-10,2
CCOC(=O)C1C(c2cc(OC)c(OC)c(OC)c2)NC(=S)NC1(O)C(F)(F)F (stereo not drawn),1,7,0,/,0,10,/,/,/

# From PubChem
